Data from ChEMBL document CHEMBL1130209, “A novel series of 2,5-substituted tryptamine derivatives as vascular 5HT1B/1D receptor antagonists” (J Med Chem, 1997).
Active and inactive are the calls of the source. The calls are words filed in the database; no cut-off is given here.

Columns and labels:
Type in all cases: tissue-based
Conditions in all cases: Oryctolagus cuniculus, target entry is the homologue from another species
[1] = target: 5-hydroxytryptamine receptor 2A (Homo sapiens) (UniProt P28223); assay: Dissociation equilibrium constant against the vascular 5-hydroxytryptamine 2A receptor in the rabbit […] aorta
5-hydroxytryptamine receptor 2A (Homo sapiens), sequence (P28223 whole entry): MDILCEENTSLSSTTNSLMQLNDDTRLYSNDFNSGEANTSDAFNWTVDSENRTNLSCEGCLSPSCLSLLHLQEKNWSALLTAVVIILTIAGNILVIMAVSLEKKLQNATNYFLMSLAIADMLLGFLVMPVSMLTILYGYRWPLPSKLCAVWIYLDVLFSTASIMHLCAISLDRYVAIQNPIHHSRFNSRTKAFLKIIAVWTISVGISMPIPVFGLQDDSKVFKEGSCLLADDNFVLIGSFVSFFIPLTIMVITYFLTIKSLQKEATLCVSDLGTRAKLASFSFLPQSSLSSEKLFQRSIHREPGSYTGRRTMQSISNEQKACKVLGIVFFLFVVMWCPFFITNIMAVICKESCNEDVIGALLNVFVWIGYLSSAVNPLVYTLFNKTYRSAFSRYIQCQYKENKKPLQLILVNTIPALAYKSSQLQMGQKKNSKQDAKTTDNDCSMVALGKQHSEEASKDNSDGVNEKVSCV

[2] = target: 5-hydroxytryptamine receptor 1B (Homo sapiens) (UniProt P28222); assay: Dissociation equilibrium constant against the vascular 5-hydroxytryptamine 1B like receptor in the rabbit saphenous vein
5-hydroxytryptamine receptor 1B (Homo sapiens), sequence (P28222 whole entry): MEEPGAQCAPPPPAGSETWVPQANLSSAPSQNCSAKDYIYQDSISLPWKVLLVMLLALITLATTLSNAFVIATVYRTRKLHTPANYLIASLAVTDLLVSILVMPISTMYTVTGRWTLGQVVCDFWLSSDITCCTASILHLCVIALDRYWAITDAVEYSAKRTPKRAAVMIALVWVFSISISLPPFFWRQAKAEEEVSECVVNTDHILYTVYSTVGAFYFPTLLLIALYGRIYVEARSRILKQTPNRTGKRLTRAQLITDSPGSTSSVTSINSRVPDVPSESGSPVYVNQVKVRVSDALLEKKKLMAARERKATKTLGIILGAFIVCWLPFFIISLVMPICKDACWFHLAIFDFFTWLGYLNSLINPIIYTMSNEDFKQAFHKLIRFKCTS
How it was run: (§1)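 Saphenous vein rings (4–5 mm) from male New Zealand white rabbits, killed with pentobarbitone 80 mg/kg iv and exsanguination, mounted on tungsten wires. Phenoxybenzamine 0.3 μM for 30 min, washed out, 1 μM 5HT viability check. Cumulative 5HT curve, then after 60 min recovery a test compound curve. Non-agonists tested as 5HT antagonists, giving apparent pKB.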

[3] = target: 5-hydroxytryptamine receptor 1B (Homo sapiens) (UniProt P28222); assay: The dissociation equilibrium constant (pKB=-log KB) of compound was determined against the vascular 5-hydroxytryptamine 1B like receptor in the rabbit saphenous vein(RbSV); NS=non surmountable; how it was run: as §1

SMILES	pKB [1]	pKB [2]	pKB [3]
CC(C)OC(=O)c1[nH]c2ccc(CCN3C(=O)NC(C)(C)C3=O)cc2c1-c1ccncc1	< 5	5.25	–
COC(=O)c1[nH]c2ccc(CN3C(=O)CNC3=O)cc2c1CCN(C)C	5.15	5.41	–
CC(C)OC(=O)c1[nH]c2ccc(CCN3C(=O)NC(C)(C)C3=O)cc2c1C1=CCN(C)CC1	< 5	6.34	–
CCOC(=O)c1[nH]c2ccc(CCN3C(=O)c4ccccc4C3=O)cc2c1C1=CCN(C)CC1	5.02	6.42	–
CC(C)OC(=O)c1[nH]c2ccc(CCN3C(=O)NC(C)(C)C3=O)cc2c1CCN(C)C	5.8	6.82	–
CCOC(=O)c1[nH]c2ccc(CCN3C(=O)CCC3=O)cc2c1CCN(C)C	6.3	6.78	–
CCOC(=O)c1[nH]c2ccc(CCN3C(=O)CNC3=O)cc2c1C1=CCN(C)CC1	< 5	5.88	–
COC(=O)c1[nH]c2ccc(CCN3C(=O)CNC3=O)cc2c1-c1ccncc1	< 5	–	inactive
COC(=O)c1[nH]c2ccc(CCN3C(=O)CNC3=O)cc2c1CCN(C)C	< 5	6.97	–
CCOC(=O)c1[nH]c2ccc(CCC3COC(=O)N3)cc2c1CCN(C)C (stereo unspecified)	6.76	7.21	–
CCOC(=O)c1[nH]c2ccc(CCN3CCCC3=O)cc2c1CCN(C)C	5.5	6.1	–
CCOC(=O)c1[nH]c2ccc(CN3C(=O)NC(C)(C)C3=O)cc2c1CCN(C)C	5.52	6.54	–
CCOC(=O)c1[nH]c2ccc(CC3COC(=O)N3)cc2c1CCN(C)C (stereo unspecified)	5.66	6.12	–
CCOC(=O)c1[nH]c2ccc(CCN3C(=O)CNC3=O)cc2c1C1CCN(C)CC1	< 5	< 5	–
COC(=O)c1[nH]c2ccc(CCN3C(=O)c4ccccc4C3=O)cc2c1CCN(C)C	5.66	7.39	–
CN(C)CCc1c(C(=O)O)[nH]c2ccc(CCN3C(=O)CNC3=O)cc12	< 5	6.17	–
COC(=O)c1[nH]c2ccc(CCC3COC(=O)N3)cc2c1CCN(C)C (stereo unspecified)	5.88	6.61	–
CN(C)CCc1c(C(=O)OCc2ccccc2)[nH]c2ccc(CCN3C(=O)CNC3=O)cc12	7.3	7.91	–
CC(C)OC(=O)c1[nH]c2ccc(CN3C(=O)NC(C)(C)C3=O)cc2c1CCN(C)C	5.62	5.62	–
CC(C)OC(=O)c1[nH]c2ccc(CCN3C(=O)CNC3=O)cc2c1CCN(C)C	6.57	6.85	–
CCOC(=O)c1[nH]c2ccc(CCN3C(=O)NC(C)(C)C3=O)cc2c1CCN(C)C	5.23	7.34	–

More lines, now with the values ahead:

pKB [1]	pKB [2]	pKB [3]	SMILES
4.77	5.95	–	CN(C)CCc1c(C(=O)OC2CCCCC2)[nH]c2ccc(CCN3C(=O)NC(C)(C)C3=O)cc12
5.02	6.88	–	COC(=O)c1[nH]c2ccc(CCN3C(=O)NC(C)(C)C3=O)cc2c1CCN(C)C
6.2	7.3	–	CCOC(=O)c1[nH]c2ccc(CCC3NC(=O)N(C)C3=O)cc2c1CCN(C)C (stereo unspecified)
< 5	5.29	–	CCOC(=O)c1[nH]c2ccc(CCN3C(=O)CNC3=O)cc2c1-c1ccncc1
4.6	4.8	–	CN(C)CCc1c(C#N)[nH]c2ccc(CC3COC(=O)N3)cc12 (stereo unspecified)
< 5	6	–	COC(=O)c1[nH]c2ccc(CCN3CCOC3=O)cc2c1CCN(C)C
6.26	7.54	–	CCOC(=O)c1[nH]c2ccc(CCN3C(=O)c4ccccc4C3=O)cc2c1CCN(C)C
5.86	5.32	–	CCOC(=O)c1[nH]c2ccc(CN3C(=O)CNC3=O)cc2c1CCN(C)C
< 4.5	4.75	–	CN(C)CCc1c(C(N)=O)[nH]c2ccc(CC3COC(=O)N3)cc12 (stereo unspecified)
5.03	6.45	–	COC(=O)c1[nH]c2ccc(CN3C(=O)NC(C)(C)C3=O)cc2c1CCN(C)C
< 5	5.86	–	CN(C)CCc1c(Br)[nH]c2ccc(CC3COC(=O)N3)cc12 (stereo unspecified)
7.56	7.72	–	CCOC(=O)c1[nH]c2ccc(CCN3C(=O)CSC3=O)cc2c1CCN(C)C
